Test system: MS2 coat protein
Assay: apparent Kd, MS2 coat protein; higher = weaker binding; RNA-MaP array
Outline: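 Sequenced DNA templates on an Illumina sequencing chip were transcribed into the designed RNAs. These were incubated at room temperature in Tris-HCl pH 7.5 buffer containing KCl, MgCl2, BSA, DTT, tRNA and Tween20 with fluorescently labeled MS2 coat protein at 1.5 nM to 3 μM, with or without input ligand. Apparent Kd is the median of binding-curve fits per cluster, and designs with fewer than 10 clusters measured were excluded.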

[1] = designed as: ON switch for flavin mononucleotide, no ligand
[2] = ligand present: flavin mononucleotide, designed as: ON switch for flavin mononucleotide
[3] = designed as: ON switch for theophylline, no ligand
[4] = ligand present: theophylline, designed as: ON switch for theophylline
[5] = designed as: OFF switch for flavin mononucleotide, no ligand
[6] = ligand present: flavin mononucleotide, designed as: OFF switch for flavin mononucleotide

Row | Sequence | apparent Kd [1] | apparent Kd [2] | apparent Kd [5] | apparent Kd [6] | also measured
1 | AACAAACACAUGAGGAUCACCCAUGUCCUUGAUAUAAUUACUCAGGAUAUCAUGUCCUCUCACCGUGAGAAGGGAGUCAAAACC | 76.8 nM | 59.5 nM |  |  | 
2 | CUUGGCGCUCAGAAGGCCGUCCAUGCACGCGCUAGGACAUGAGGAUCACCCAUGUAUCUAUGGACGGAGGAUAUGAUUCUCUCG | 20.4 nM | 8.75 nM |  |  | 
3 | GGUUCGCAUGUAGGAUAUCGCAAUAUAAACAUGAGGAUCACCCAUGUAACAAUGUAAACGGACAACGAGAAGGACAUCAACUCC | 44.6 nM | 22.8 nM |  |  | 
4 | CCCAUACAUGAGGAUCACCCAUGUGUUGAUACCAGCAUAUGUAGAUGCCCUUGGCAGCAAGCUUGGGUCACUGGAAAACAUCUAA |  |  |  |  | apparent Kd [3]: 25.9 nM; apparent Kd [4]: 56.5 nM
5 | UAACCAAAUGGAUGACCACAUGAGGAUCACCCAUGUCGGCAACAGGAUAUUAUCAGAUGGGCUAAUAAGAAGGGUUACUCAGCC |  |  | 14.9 nM | 13.2 nM | 
6 | ACCCGACAAGUGAGGAUAUUGAUAAGAGGAGCUUACAAGAAGGCACAUGAGGAUCACCCAUGUAUUAAGUGAAG |  |  | 7.97 nM | 9.8 nM | 
7 | CGGAAGUGCAGCGCUUAAAGUACAUGAGGAUCACCCAUGUGAAAGGAUAUAUCGAAGUCAAAAUAAUAGAAGGUUCAGUGGGAU |  |  | 22.6 nM | 21.1 nM | 
8 | GACGCGAGCGCACUUACAUGAGGAUCACCCAUGUGUUCCGAAAGAAGGGCUAGUGUACCCGCAGAGCAGGAUAUUUCGAUUUGC | 186 nM | 121 nM |  |  | 
9 | AGAUCCUUGGUCAGGAUAUCCAAUAAAGCCGUUUGGGAGAAGGGACAUGAGGAUCACCCAUGUAAAUUGACCAC |  |  | 12.2 nM | 32.3 nM | 
10 | CAAAACAUGAGGAUCACCCAUGUAGAUACGUGAAAAUUAUGGGAGGAUAUACAAUAGGACUGUAUGAAGAAGGCCCGAAAGCCA | 20 nM | 18.5 nM |  |  | 
11 | UCGAUGGUAUCUGAUACCAGUAGCGUGCGUUACAUGAGGAUCACCCAUGUGCCUAUACUUUACCCUUGGCAGCAGUGGAUUCGAU |  |  |  |  | apparent Kd [3]: 207 nM; apparent Kd [4]: 58.5 nM
12 | UUCGCCACGCAAGGAUAUGAUACUUAUUGCUGUUCAGAAGGUGCGACAUGAGGAUCACCCAUGUGGUGUGUCCAGGGAGGCUAG |  |  | 333 nM | 336 nM | 
13 | CAGUGAGAGUCGGCCGCCACUUAACGCAAGUAGCGCAACCCAAAACAUGAGGAUCACCCAUGUCGAAGGACCGGGACAAUGAGCG |  |  |  |  | apparent Kd (designed as: ON switch for tryptophan, no ligand): 12.9 nM; apparent Kd (ligand present: tryptophan, designed as: ON switch for tryptophan): 12.2 nM
14 | CUUUUACAUGAGGAUCACCCAUGUUGUACAGGGUUAGGAUAUCUUAAUGUUAAGUUAAUGAGAGAAGGAACAGUCA | 149 nM | 94.8 nM |  |  | 
15 | ACUGACUUUACGGCCGCCACUCAUUGGCACGUGUCAUGUCAACAUGAGGAUCACCCAUGUAUGAUGAGGACCGGGUAAGGGCUGC |  |  |  |  | apparent Kd (designed as: OFF switch for tryptophan, no ligand): 10.9 nM; apparent Kd (ligand present: tryptophan, designed as: OFF switch for tryptophan): 12.7 nM
16 | GUUAUCUCAUGUUCGACGGACAUGAGGAUCACCCAUGUACCUUAGGAUAUUGAUGAAAUAUGGCGCAAGAAGGAAGGUAACGCU |  |  | 6.47 nM | 7.52 nM | 
17 | UAACCACAUGAGGAUCACCCAUGUCCCACAUUCGCAGGAUAUGGGUCACUGAGGUCACUACCAGAAGGGCGGAUGC | 467 nM | 178 nM |  |  | 
18 | GAACUGUGAGGAUAUACAUGAGGAUCACCCAUGUUUGUGUUGGCACGCACUCGGGCAAGUAGAAGGCACAGAUG |  |  | 44 nM | 73.7 nM | 

Row | Sequence | apparent Kd [1] | apparent Kd [2] | apparent Kd [5] | apparent Kd [6] | also measured
19 | GUUCUGCAUAAGGAUAUAUGAGCACACGCAGACAUAGAAGGUAUGACAUGAGGAUCACCCAUGUCCUCUCGAGA |  |  | 8.5 nM | 8.65 nM | 
20 | GUCCUCGAAGGAUAUAUUGGAAAUUACAUGAGGAUCACCCAUGUCUCGUAGUAUAGCACGAUAGAAGGUCGGAAGA |  |  | 36.1 nM | 24.6 nM | 
21 | AAUUUUUACUCAGGAUAUUGGGAGAGCACGGGUUGUUCUCCCCACAUGAGGAUCACCCAUGUGAUCAAGAAGGGAGACGCAAAG | 25.9 nM | 16.8 nM |  |  | 
22 | GCGCGCGUAGUCAGGAUAUGGUAUAAGUAACUUGGCCAGAAGGGACAUGAGGAUCACCCAUGUGCAUUGCUAGC |  |  | 9.16 nM | 9.47 nM | 
23 | CACGGAAAUCAGAAGGCGCCUACACACGCAUUGCGAGGAUAUGACCGGUCGGUCCACAUGAGGAUCACCCAUGUUAACUAACGC | 16.3 nM | 12.2 nM |  |  | 
24 | GUCUCCUGAGAGAAGGCUCGCUCCGAGGAAUAGAGAGGAUAUCUACAUGAGGAUCACCCAUGUUGCCGAGGGAAAUGCACGGGU |  |  | 68.9 nM | 90.5 nM | 
25 | AAAGGAUUCAAGAAGGUACCCUAACAUGAGGAUCACCCAUGUCUCGGUGGCAUCAAGGUACCUGGUAAGGAUAUUGCAACCACU | 39.4 nM | 33.2 nM |  |  | 
26 | ACUCUAAGAUGAGGAUAUCACAUCUUAUCGCCACGGUGGCUUCACAUGAGGAUCACCCAUGUAUGUGAGAAGGCAUUUCCGGAC |  |  | 24.1 nM | 20.7 nM | 
27 | GACAUGAGGAUCACCCAUGUGAAAUUCAUGGCGAUAACAUCUGAGGAUAUGUGCAGCCGAGGAAGACAGAAGGCAGAAACACAA |  |  | 117 nM | 119 nM | 
28 | UUAAUACAUGAGGAUCACCCAUGUUAGGAUAUAGAAAUCGCUGGUGCGAGAAGACAGGCUAGAAGGAACACGGA |  |  | 10.2 nM | 9.62 nM | 
29 | AGAAUAUGAAUAGGAUAUCUGCGUAAUGAUAAAAGAGAAGGAAUUAGAAGUAUUACAUGAGGAUCACCCAUGUUUGAUAAGAAA | 9.61 nM | 8.77 nM |  |  | 
30 | UAUUGUUUAGGAUAUACAUGAGGAUCACCCAUGUCAACGACCGUUAUAAAAUCUAAGUGUAGAAGGAAACGCCC |  |  | 13.4 nM | 12.1 nM | 
31 | UUGGCGUCAGGAUAUACCGGUCGAUUCACAAUGAACUCCGUACAUGAGGAUCACCCAUGUAGAAGGGACAGUGG |  |  | 6.22 nM | 6.07 nM | 
32 | UACAUGAACGUCAGGAUAUUGGUAUAUUACCUAGCCAAGAAGGGACAUGAGGAUCACCCAUGUAUUCGGUCCAA |  |  | 25.2 nM | 65.2 nM | 
33 | ACAGGUAGAGGAUAUCGUGAAAGUCACAUGAGGAUCACCCAUGUGGUAAGCAUGUACGCCCGAGAAGGCUAACCGC |  |  | 7.57 nM | 12.4 nM | 
34 | GCUGACCAGGAGAAGGGAUACGGUCUCCUUGUGGAAAUGAACAUGAGGAUCACCCAUGUAUUAGAUCAGGAUAUCCAAUGGAGG |  |  | 13.4 nM | 14.4 nM | 
35 | CUCUUGCGGUUAGGAUAUUCCCUUGAAAACAAUGAAGAAGGAACCAGAUGAUCACAUGUCCUACAUGAGGAUCACCCAUGUUAA |  |  | 353 nM | 211 nM | 
36 | UAUGUCGGGAAGAAGGUAAUAACGGGAUUGACAUGAGGAUCACCCAUGUGUACGAGUUAGUUGCUUAAGGAUAUUCUCGCCCAU |  |  | 6.37 nM | 5.73 nM | 
